Only some compounds are listed: those with a hit (about 3.4% of all), similar ones and a draw of the others.
AHR activator – human AHR activation. 320,000 compounds, 2.5% hits. activation, % at 5 µM. AHR-responsive luciferase reporter cells, luminescence. P35869; in the data active means activation above about 47%;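 further: 0% = vehicle wells and 100% = reference agonist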
Target sequence (P35869 whole entry, looked up): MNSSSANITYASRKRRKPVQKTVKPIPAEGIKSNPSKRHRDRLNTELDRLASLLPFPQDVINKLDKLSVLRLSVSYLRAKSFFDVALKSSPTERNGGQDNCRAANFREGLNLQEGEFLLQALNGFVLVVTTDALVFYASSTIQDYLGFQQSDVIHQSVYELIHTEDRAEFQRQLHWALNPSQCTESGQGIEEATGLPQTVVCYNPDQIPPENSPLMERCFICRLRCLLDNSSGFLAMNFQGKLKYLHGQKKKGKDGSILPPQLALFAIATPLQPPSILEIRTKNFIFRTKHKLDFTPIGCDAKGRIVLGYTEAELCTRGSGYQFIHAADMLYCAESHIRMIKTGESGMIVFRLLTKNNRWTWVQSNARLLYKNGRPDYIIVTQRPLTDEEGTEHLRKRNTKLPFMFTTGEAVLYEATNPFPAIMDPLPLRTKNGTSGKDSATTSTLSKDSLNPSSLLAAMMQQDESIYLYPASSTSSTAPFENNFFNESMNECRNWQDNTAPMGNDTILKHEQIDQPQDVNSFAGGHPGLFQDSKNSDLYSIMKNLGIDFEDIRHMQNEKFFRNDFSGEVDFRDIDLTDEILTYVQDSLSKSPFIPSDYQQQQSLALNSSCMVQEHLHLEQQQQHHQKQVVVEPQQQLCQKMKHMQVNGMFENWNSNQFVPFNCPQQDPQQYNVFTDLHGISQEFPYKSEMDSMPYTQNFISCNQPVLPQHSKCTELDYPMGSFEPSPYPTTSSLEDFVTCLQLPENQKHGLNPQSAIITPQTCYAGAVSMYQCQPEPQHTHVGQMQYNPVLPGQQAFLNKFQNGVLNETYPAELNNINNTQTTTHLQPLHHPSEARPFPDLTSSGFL
A3G deaminase – inhibitors of human APOBEC3G DNA deaminase. inhibition, % at 20 µM. recombinant A3G, ssDNA deamination FAM/TAMRA fluorescence. Q9HC16. 330,000 compounds, 0.28% hits;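 active means inhibition of at least 40% at 20 µM, with no more than 30% in the related APOBEC3A deaminase screen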;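 further: plate controls were DMSO wells with A3G for no effect and wells lacking A3G enzyme for full effect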
UCH37 inh – inhibitors of human deubiquitinating enzyme UCH37; inhibition, % (no concentration beside the values); purified proteasome/UCH37, Ub-AMC cleavage fluorescence; 330,000 compounds, 0.33% hits; Q9Y5K5;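 active means mean inhibition over replicate wells above about 20%, limit read from the data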;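 further: 0% = compound-free wells with enzyme and 100% = wells lacking proteasome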
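Reagent: Ub-AMC substrate; assay system: Proteasome-associated human UCH37 deubiquitinase; controls: no-proteasome and no-compound wells; read-out: % inhibition of Ub-AMC cleavage fluorescence; timing: 30 min preincubation with enzyme, 25 min cleavage at room temperature; signal: AMC fluorescence from Ub-AMC cleavage, excitation 355 nm, emission 460 nm; buffer or medium: Tris-HCl pH 7.4 plus ovalbumin, ATP-MgCl2, DTT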
PolyA inh – yeast polyadenylation inhibition | S. cerevisiae SKY197-pL101 polyadenylation reporter, beta-gal luminescence; efflux-impaired pdr1/pdr3 knockout yeast; score 100 = 6 SD above DMSO | activity score, % at 12 µM | 300,000 compounds, 0.02% hits;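 active means lowest replicate activity score at least 50, where 100 means six control SD above control mean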;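 further: yeast exposed to compound for 9 h at 30 °C; higher score means more reporter readthrough which indicates perturbed polyadenylation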
Arr AP2 block – human beta-arrestin and AP2 interaction inhibition; inhibition, % at 10 µM; 340,000 compounds, 0.31% hits; FITC-arrestin peptide / GST-AP2 beads, flow cytometry; AP2 beta2 appendage carries R879A mutation;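 active means inhibition above a set limit, near 3 SD of compounds lacking own fluorescence, cut at about 54% in these data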;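 further: plate controls were DMSO wells for no effect and 5 µM unlabelled arrestin peptide for full effect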
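Test system: GST-tagged AP2 beta2-adaptin appendage (R879A) on 4 µm glutathione beads; also added: fluorescein-tagged arrestin peptide at 50 nM final; timing: 12 min plus 1 h, RT; signal: flow cytometry, FL1 (488/535 nm); read-out: percent drop in bead-associated FITC signal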
APOBEC3A inh – blocks human APOBEC3A ssDNA deamination; recombinant A3A, FAM/TAMRA ssDNA deamination fluorescence; 330,000 compounds, 0.41% hits; inhibition, % at 20 µM; P31941;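 active means at least 40% inhibition at 20 µM here, with at most 30% in a related deaminase screen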;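 further: plate controls were A3A with DMSO for no effect and wells lacking A3A enzyme for full effect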
Starred values were filed as active, the others as inactive; x = not tested or not shown.

SMILES | AHR activator | A3G deaminase | UCH37 inh | PolyA inh | Arr AP2 block | APOBEC3A inh
CC(=NNC(=O)c1ccn(C)n1)c1ccc(NC(=O)C2CCC2)cc1 | x | x | 5.9 | x | x | x
CC(=NN1CCN(c2ccccc2)CC1)c1ccccc1O | x | x | 4.6 | x | x | x
CCOc1cc(C=NN=C(N)c2nonc2N)cc(Br)c1OCc1ccc(Cl)cc1 | x | x | 9.4 | x | x | x
COc1cc2cc(CN(Cc3cccs3)C(=S)Nc3ccc(C)cc3)c(=O)[nH]c2cc1OC | 49.8* | -3.6 | -7.1 | 14.8 | -2.0 | -1.5
O=C(NN1C(=O)c2ccccc2NC1c1ccccc1OCc1ccccc1)c1ccncc1 (configuration not stated) | 13.2 | -8.5 | 0.5 | -6.4 | -7.0 | -2.6
Cc1cc(NC(=O)c2ccc(F)cc2)n(CCOC(=O)c2ccc(F)cc2)n1 | 49.8* | 3.7 | 5.1 | 17.1 | 13.1 | 1.7
CC(C)(C)C(=O)ON=C(N)Cc1ccc(-c2csnn2)cc1 | x | x | 3.7 | x | x | x
O=C1C=CC(=O)c2c(O)c(CO)c(CO)c(O)c21 | x | x | x | x | 57.8* | x
C=CCn1c(=N)n(CC(=O)OC)c2ccccc21 | 4.3 | 1.0 | 2.2 | -1.2 | -0.7 | 0.7
COc1cc(C=NN(C)c2ccccc2)cc(Cl)c1O | x | x | 6.1 | x | x | x
O=c1c2ccccc2[nH]c(=S)n1CCCn1ccnc1 | 67.7* | -3.0 | 4.2 | 9.1 | -16.7 | -0.3
COC(=O)c1[nH]c2cc(C)ccc2c1NC(=O)CN1CCCc2ccccc21 | 66.5* | -9.4 | 5.0 | -27.4 | 11.5 | 1.7
COc1ccc2[nH]c(C(=O)Nc3ccc(F)cc3Br)cc2c1 | 49.9* | -5.6 | -11.7 | 6.7 | 18.5 | -4.3
COc1ccc(OC)c(C=NNc2nc(C)cc(=O)[nH]2)c1 | x | x | -378.1 | x | x | x
COc1ccc(NC(=O)/C=C/c2ccccc2[N+](=O)[O-])c(OC)c1 | 76.8* | -4.6 | 2.4 | 14.6 | 1.8 | -3.7
COc1cc(C=NNC(=O)c2ccccc2)ccc1OS(=O)(=O)c1ccccc1 | x | x | 2.7 | x | x | x
Cc1ccc(-c2cc(C(=O)Nc3nccs3)c3ccccc3n2)o1 | 55.3* | 22.1 | x | -22.6 | 4.3 | 7.1
COc1ccc(OC)c(Nc2ncnc3sc(-c4ccccc4)cc23)c1 | 69.4* | -6.5 | -89.1 | 0.4 | 7.3 | -1.9
O=C(CN(CCc1ccccc1)S(=O)(=O)c1ccc(Cl)cc1)NN=Cc1ccc2c(c1)OCO2 | x | x | 3.0 | x | x | x
Cc1ccc(C(COc2ccccc2O)=NO)cc1 | x | x | 4.6 | x | x | x
O=C(Nc1ccccn1)c1nc(-c2ccccc2)n(-c2ccccc2)n1 | 55.6* | -4.7 | 2.5 | 9.0 | 5.2 | -3.0
CCOc1ccccc1NC(=O)c1ccc2c(c1)C(=O)N(CC(C)C)C2=O | 49.8* | -2.7 | -27.7 | -11.9 | 5.7 | -1.3
NC1=NC(=Nc2ccc(Cl)cc2)c2ccccc21 | 56.4* | -6.2 | 5.4 | 0.8 | 6.5 | -2.6
O=C(NN=C1CC2C=CCC12)c1ccc(Br)o1 (configuration not stated) | x | x | 4.2 | x | x | x
COc1ccc(C)cc1Nc1n[n+](-c2ccccc2)c(-c2ccc(SC)cc2)s1 | 72.7* | -11.6 | 3.1 | -20.3 | 0.7 | -3.5
SMILES | AHR activator | A3G deaminase | UCH37 inh | PolyA inh | Arr AP2 block | APOBEC3A inh
CN1CCSc2ccc(C(=O)NCc3ccccc3F)cc21 | 78.1* | -11.5 | -103.8 | 8.1 | 18.0 | -2.4
CCN(CCS(=O)(=O)c1ccc(Cl)cc1)C(=O)Nc1ccccc1 | 0.5 | -6.2 | 3.0 | 9.0 | 2.2 | -2.9
CCOc1ccc(C=NNC(=S)Nc2c(C)cccc2C)cc1 | x | x | 4.5 | x | x | x
COC(=O)c1[nH]c2ccc(Br)cc2c1NC(=O)CN1CCCc2ccccc21 | 47.7* | -4.5 | 11.7 | -60.4 | 0.0 | -3.2
CC(C)C(=O)Nc1cccc(NC(=S)NC(=O)c2cccs2)c1 | 47.9* | 3.3 | 4.4 | -5.7 | 0.7 | 0.3
CC1=C(CC(=O)c2ccccc2)C(=O)c2ccccc2C1=O | 48.2* | -3.7 | 11.7 | -25.5 | -2.7 | -1.4
CCC(=NNc1cccc(C)c1)c1cnnc(SC)n1 | x | x | 2.8 | x | x | x
COc1cccc(C=NNC(=O)c2nc(-c3ccccc3)cc(-c3ccccc3)n2)c1O | x | x | 5.1 | x | x | x

Bioassay records (PubChem BioAssay)
